Data from ChEMBL document CHEMBL2176955, “Discovery of the macrocycle 11-(2-pyrrolidin-1-yl-ethoxy)-14,19-dioxa-5,7,26-triaza-tetracyclo[19.3.1.1(2,6).1(8,12)]heptacosa-1(25),2(26),3,5,8,10,12(27),16,21,23-decaene (SB1518), a potent Janus kinase 2/fms-like tyrosine kinase-3 (JAK2/FLT3) inhibitor for the treatment of myelofibrosis and …” (J Med Chem, 2011).

Columns and labels:
[1] = target: Tyrosine-protein kinase JAK1 (Homo sapiens, UniProt P23458); assay: Inhibition of recombinant JAK1 using Poly (Glu,Ala,Tyr) as substrate after 2 hrs by luminescence assay
Summary of the method: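 Luciferase-coupled ATP-depletion luminescence assay in 50 mM Hepes pH 7.5 with MgCl₂, MnCl₂, BGP, DTT and orthovanadate, 2 h at room temperature. Conditions per target: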

Cytochrome P450 3A4 = Cytochrome P450 3A4 (Homo sapiens, UniProt P08684)
in vitro [2] = settings: mouse, liver microsomes
[3] = target: Tyrosine-protein kinase JAK2 (Homo sapiens, UniProt O60674); assay: Inhibition of recombinant JAK2 using Poly (Glu,Ala,Tyr) as substrate after 2 hrs by luminescence assay
Cytochrome P450 2D6 = Cytochrome P450 2D6 (Homo sapiens, UniProt P10635)
[4] = Antiproliferative activity against mouse BA/F3 cells harboring JAK2 V617F mutation assessed as cell viability after 48 hrs by Cell titer Glo assay; assay type: functional; settings: BaF3, 48 h
[5] = target: Cyclin-dependent kinase 2/cyclin A (Homo sapiens, UniProt P24941); assay: Inhibition of recombinant CDK2/Cyclin A using RbinG as substrate after 2 hrs by luminescence assay; assay type: protein-complex assay
[6] = target: T1, Tyrosine-protein kinase JAK3 (Homo sapiens, UniProt P52333); assay: Inhibition of recombinant JAK3 using Poly (Glu,Ala,Tyr) as substrate after 2 hrs by luminescence assay
T1 sequence (P52333 whole entry): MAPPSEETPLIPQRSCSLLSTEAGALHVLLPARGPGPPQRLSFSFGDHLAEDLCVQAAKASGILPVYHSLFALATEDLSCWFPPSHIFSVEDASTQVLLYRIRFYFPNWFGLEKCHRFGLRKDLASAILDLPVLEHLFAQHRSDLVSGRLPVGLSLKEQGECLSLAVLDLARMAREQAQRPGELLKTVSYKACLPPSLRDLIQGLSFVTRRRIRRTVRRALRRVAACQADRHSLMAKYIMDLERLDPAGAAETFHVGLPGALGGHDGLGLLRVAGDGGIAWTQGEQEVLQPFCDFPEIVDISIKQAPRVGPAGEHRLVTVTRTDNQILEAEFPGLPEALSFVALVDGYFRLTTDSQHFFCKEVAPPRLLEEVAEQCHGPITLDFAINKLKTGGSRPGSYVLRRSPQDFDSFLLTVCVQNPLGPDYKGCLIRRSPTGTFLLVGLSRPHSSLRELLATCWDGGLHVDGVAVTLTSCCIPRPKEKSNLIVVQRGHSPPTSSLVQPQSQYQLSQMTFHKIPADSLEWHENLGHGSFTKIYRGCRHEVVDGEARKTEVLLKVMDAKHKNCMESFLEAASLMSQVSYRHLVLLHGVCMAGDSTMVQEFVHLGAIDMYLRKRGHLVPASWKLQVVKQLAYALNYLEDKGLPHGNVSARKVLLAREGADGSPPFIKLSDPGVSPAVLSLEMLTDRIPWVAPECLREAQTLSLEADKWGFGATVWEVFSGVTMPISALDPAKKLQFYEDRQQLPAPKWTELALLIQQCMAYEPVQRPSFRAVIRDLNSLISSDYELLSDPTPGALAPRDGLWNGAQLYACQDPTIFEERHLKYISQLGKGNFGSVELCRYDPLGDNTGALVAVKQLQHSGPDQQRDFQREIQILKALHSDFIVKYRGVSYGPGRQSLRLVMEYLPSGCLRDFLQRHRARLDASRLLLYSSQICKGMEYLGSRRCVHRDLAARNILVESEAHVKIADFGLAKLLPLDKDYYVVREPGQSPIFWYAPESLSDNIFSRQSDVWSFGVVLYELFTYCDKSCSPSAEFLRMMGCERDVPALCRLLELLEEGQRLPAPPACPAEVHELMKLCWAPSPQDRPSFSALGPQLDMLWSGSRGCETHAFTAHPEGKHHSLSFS

in vitro [7] = settings: human, liver microsomes
in vitro [8] = settings: PAMPA
[9] = target: T2, Receptor-type tyrosine-protein kinase FLT3 (Homo sapiens, UniProt P36888); assay: Inhibition of recombinant FLT3 using Poly (Glu,Tyr) as substrate after 2 hrs by luminescence assay
T2 sequence (P36888 whole entry): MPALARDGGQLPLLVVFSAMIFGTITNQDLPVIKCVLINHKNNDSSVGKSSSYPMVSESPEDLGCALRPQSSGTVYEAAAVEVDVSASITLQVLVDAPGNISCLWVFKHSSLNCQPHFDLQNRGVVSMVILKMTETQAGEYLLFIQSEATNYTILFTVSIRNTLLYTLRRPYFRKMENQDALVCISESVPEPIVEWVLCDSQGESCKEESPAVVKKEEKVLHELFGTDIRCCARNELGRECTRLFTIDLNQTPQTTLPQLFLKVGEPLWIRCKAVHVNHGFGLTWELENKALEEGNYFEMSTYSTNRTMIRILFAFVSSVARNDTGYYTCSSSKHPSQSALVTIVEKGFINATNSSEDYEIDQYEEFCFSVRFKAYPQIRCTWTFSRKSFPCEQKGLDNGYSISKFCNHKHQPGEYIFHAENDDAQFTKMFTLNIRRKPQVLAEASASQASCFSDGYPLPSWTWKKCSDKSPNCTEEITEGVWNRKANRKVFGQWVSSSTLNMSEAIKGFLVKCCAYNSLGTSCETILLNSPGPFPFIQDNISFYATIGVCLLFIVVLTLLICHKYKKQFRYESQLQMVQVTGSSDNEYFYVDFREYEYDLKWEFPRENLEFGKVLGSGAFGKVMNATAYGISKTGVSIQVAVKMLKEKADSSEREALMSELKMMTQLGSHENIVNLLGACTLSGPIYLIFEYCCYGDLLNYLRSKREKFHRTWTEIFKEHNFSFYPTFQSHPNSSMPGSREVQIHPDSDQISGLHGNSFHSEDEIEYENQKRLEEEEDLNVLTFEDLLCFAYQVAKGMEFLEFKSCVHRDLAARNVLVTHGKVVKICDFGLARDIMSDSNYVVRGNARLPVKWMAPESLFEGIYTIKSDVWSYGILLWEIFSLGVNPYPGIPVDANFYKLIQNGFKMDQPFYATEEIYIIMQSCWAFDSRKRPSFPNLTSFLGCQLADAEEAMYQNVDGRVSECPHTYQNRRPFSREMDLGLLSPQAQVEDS

[10] = target: Non-receptor tyrosine-protein kinase TYK2 (Homo sapiens, UniProt P29597); assay: Inhibition of recombinant TYK2
MV4-11 = assay: Antiproliferative activity against human MV4-11 cells harboring FLT3 […] mutant assessed as cell viability after 48 hrs by Cell titer Glo assay; assay type: functional; settings: MV4-11, 48 h
physchem = settings: phosphate buffer saline, pH 7

Sequence of Cytochrome P450 3A4 (P08684 whole entry): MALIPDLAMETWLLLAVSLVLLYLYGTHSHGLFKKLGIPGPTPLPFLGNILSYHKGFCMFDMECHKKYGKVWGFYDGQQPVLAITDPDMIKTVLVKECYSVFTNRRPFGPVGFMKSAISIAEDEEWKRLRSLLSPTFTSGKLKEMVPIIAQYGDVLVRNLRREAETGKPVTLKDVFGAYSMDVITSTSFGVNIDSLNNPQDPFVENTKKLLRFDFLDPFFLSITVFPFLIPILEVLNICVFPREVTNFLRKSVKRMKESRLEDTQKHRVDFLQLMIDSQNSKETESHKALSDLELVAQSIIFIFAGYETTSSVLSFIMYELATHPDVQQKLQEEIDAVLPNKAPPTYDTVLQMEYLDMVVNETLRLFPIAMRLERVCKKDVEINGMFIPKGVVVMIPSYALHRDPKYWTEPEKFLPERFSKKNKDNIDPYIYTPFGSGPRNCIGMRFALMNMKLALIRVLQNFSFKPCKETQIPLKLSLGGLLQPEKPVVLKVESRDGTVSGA
Sequence of Cytochrome P450 2D6 (P10635 whole entry): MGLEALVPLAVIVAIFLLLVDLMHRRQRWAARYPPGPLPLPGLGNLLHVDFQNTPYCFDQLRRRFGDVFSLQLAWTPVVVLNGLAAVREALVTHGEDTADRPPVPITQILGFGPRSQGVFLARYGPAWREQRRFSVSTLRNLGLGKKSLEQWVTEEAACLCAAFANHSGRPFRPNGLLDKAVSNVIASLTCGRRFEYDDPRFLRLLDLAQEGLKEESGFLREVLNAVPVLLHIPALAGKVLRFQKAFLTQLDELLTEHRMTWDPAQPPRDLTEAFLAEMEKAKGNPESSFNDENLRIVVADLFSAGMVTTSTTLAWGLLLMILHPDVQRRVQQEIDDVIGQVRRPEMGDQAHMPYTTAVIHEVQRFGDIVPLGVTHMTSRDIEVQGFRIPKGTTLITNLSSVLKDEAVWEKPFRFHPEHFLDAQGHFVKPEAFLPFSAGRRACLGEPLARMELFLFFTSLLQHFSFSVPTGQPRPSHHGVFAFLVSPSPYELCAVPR
Sequence of Tyrosine-protein kinase JAK1 (P23458 whole entry): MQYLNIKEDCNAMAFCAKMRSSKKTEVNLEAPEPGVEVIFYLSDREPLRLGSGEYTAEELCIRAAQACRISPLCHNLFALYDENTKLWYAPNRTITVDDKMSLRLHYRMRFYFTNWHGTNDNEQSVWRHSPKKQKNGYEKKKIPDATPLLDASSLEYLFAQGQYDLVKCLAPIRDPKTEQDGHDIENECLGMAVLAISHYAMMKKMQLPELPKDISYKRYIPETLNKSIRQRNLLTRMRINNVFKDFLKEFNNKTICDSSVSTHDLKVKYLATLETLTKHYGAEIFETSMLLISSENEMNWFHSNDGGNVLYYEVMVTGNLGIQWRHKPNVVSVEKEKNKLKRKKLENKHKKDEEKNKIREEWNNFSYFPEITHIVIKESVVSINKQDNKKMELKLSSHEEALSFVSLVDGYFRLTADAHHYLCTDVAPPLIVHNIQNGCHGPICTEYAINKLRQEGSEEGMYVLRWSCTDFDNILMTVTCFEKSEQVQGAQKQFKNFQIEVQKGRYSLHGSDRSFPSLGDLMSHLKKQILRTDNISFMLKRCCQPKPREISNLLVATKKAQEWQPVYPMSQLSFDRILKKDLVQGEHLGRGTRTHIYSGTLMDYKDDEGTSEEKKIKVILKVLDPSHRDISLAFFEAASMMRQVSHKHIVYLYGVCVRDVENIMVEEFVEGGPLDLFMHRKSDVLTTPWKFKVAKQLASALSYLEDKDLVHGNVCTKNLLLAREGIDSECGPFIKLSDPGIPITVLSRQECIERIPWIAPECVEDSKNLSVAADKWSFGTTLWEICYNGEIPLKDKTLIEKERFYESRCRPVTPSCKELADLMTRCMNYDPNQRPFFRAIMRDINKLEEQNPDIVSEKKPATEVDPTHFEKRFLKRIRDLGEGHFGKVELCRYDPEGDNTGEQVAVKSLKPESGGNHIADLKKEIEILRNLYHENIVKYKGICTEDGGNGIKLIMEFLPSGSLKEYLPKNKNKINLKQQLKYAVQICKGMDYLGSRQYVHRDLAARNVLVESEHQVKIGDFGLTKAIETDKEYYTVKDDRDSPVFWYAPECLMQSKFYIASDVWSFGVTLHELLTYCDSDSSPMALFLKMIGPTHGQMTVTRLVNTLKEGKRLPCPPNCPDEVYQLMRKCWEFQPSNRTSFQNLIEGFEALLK
Sequence of Tyrosine-protein kinase JAK2 (O60674 whole entry): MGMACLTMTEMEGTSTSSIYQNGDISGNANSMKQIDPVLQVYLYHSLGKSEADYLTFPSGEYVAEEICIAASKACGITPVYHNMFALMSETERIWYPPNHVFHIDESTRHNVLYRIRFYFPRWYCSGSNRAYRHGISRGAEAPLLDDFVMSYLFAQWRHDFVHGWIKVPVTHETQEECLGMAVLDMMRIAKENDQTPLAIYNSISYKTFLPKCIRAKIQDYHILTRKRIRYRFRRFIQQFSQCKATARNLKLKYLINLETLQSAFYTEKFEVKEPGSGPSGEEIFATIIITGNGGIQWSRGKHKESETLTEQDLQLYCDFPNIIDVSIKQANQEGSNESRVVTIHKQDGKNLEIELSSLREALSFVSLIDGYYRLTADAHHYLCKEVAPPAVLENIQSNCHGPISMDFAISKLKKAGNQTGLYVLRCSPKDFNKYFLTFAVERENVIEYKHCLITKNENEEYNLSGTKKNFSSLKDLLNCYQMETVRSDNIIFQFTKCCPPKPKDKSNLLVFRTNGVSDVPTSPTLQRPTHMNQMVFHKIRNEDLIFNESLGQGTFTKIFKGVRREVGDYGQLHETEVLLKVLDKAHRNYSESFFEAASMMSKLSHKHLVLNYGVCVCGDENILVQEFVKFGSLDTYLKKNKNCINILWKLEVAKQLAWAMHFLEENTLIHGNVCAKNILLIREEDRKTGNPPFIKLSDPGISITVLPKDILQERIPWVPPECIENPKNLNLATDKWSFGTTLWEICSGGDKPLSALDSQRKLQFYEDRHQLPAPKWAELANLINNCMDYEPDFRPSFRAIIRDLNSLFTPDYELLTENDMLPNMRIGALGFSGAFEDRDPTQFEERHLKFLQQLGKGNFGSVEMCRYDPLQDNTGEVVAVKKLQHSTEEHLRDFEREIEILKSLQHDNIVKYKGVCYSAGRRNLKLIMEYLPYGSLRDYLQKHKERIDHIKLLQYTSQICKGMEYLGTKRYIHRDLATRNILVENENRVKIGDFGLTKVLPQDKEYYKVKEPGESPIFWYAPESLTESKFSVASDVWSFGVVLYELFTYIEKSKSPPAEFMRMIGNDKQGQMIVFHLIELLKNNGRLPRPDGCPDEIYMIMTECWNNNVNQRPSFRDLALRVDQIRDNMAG
Sequence of Non-receptor tyrosine-protein kinase TYK2 (P29597 whole entry): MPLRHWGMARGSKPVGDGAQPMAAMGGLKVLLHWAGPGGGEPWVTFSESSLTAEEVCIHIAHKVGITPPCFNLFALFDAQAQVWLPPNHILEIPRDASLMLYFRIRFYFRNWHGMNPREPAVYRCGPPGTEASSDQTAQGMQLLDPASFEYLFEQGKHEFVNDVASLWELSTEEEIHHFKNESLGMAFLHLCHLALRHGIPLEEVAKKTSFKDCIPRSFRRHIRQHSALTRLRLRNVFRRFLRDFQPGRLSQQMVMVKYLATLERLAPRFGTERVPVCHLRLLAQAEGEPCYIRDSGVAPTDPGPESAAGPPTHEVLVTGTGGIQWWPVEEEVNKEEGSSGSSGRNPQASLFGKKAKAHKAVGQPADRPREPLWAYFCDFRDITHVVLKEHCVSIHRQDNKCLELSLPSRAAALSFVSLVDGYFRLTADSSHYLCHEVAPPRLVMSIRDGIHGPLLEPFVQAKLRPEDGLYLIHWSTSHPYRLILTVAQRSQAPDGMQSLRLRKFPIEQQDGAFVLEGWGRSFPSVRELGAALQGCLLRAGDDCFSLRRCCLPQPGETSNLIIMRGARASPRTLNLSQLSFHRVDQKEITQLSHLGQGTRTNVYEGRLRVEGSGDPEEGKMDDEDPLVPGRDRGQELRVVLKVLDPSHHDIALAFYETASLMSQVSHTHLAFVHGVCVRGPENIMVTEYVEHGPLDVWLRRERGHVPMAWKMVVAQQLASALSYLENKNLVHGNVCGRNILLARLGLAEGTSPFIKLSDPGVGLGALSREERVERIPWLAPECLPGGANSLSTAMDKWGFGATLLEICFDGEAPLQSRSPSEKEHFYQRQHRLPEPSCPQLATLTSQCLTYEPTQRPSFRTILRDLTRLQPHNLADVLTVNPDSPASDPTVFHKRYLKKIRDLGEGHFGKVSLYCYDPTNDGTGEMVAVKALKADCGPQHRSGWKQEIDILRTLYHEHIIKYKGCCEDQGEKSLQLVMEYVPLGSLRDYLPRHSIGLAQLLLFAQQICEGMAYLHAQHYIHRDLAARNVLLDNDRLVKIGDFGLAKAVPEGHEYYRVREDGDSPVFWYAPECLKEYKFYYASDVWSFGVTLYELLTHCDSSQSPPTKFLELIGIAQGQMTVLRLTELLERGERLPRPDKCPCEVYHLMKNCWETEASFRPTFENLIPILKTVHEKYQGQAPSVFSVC

IC50 [1]	IC50 (Cytochrome P450 3A4)	half-life at 5 µM (in vitro [2])	IC50 [3]	IC50 (Cytochrome P450 2D6)	IC50 [5]	IC50 [6]	half-life at 5 µM (in vitro [7])	Papp at 5 h, 1 µM (in vitro [8])	IC50 [9]	IC50 [10]	GI50 (MV4-11)	solubility (physchem)	SMILES	GI50 [4]
950 nM	370 nM	11 min	15 nM	> 10000 nM	2700 nM	750 nM	> 60 min	3.93 ×10⁻⁶ cm/s	26 nM	84 nM	–	–	C1=CCOCc2cc(ccc2OCCN2CCCCC2)Nc2nccc(n2)-c2cccc(c2)COC1 (mixture of isomers)	160 nM
1000 nM	–	40 min	7 nM	–	–	89 nM	> 60 min	–	19 nM	57 nM	51 nM	–	Cc1cnc2nc1-c1cccc(c1)COCC=CCOCc1cc(ccc1OCCN1CCCC1)N2	180 nM
3500 nM	2800 nM	16 min	24 nM	> 10000 nM	4700 nM	620 nM	44 min	15.8 ×10⁻⁶ cm/s	29 nM	79 nM	37 nM	147 µg/mL	CCN(CC)CCOc1ccc2cc1COCC=CCOCc1cccc(c1)-c1ccnc(n1)N2 (mixture of isomers)	150 nM
> 10000 nM	> 10000 nM	29 min	19 nM	> 10000 nM	> 10000 nM	890 nM	> 60 min	10.1 ×10⁻⁶ cm/s	92 nM	180 nM	85 nM	60.8 µg/mL	COc1ccc2cc1COCC=CCOCc1cc(ccc1OCCN1CCCC1)Nc1nccc-2n1 (mixture of isomers)	100 nM
